According to ChEMBL document CHEMBL1149177, “Meta-substituted aryl(thio)ethers as potent partial agonists (or antagonists) for the histamine H3 receptor lacking a nitrogen atom in the side chain” (J Med Chem, 2004):

Columns and labels:
Mus musculus [1] = species on record: Mus musculus; assay: Intrinsic activity was determined inhibition of brain N-mehtylhistamine formation in mice relative to imetit; format: functional
Method in brief: (§1)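 Oxalate salt given orally as solution or suspension in 1% methylcellulose to groups of 6–12 male Swiss mice (18–22 g); doses 0.15–30 mg/kg. Cerebral cortex taken 90 min later, homogenized in ice-cold 0.4 N perchloric acid, Nτ-methylhistamine measured by radioimmunoassay. Agonist maxima referenced to imetit 10 mg/kg; antagonist maxima to thioperamide 10 mg/kg; ED50 as free base.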

Cavia porcellus = species on record: Cavia porcellus; assay: Tested for activity of compound against neurogenic contractions of guinea pig jejunum; Potent antagonist; format: functional; details: filed as antagonist
[2] = target: Histamine H3 receptor (Mus musculus) (UniProt P58406); assay: Activity against Histamine H3 receptor mediated inhibition of [3H]norepinephrine release from mouse brain; Partial agonist; format: functional; details: filed as partial agonist
[3] = target: Histamine H3 receptor (Homo sapiens) (UniProt Q9Y5N1); assay: Agonistic activity against histamine H3 receptor; Partial agonist; format: functional; details: filed as partial agonist
Mus musculus [4] = assay: In vivo inhibition of brain N-methyl-histamine formation in mice when administered perorally in presence of oxalate salt; format: functional; details: po
Method in brief: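 Male Swiss mice (18–22 g), groups of 6–12, given oxalate salt orally as solution or suspension in 1% methylcellulose. Cerebral cortex taken 90 min after dosing, homogenized in ice-cold 0.4 N perchloric acid. Nτ-methylhistamine measured by radioimmunoassay. Agonist maximal effect referenced to imetit 10 mg/kg; antagonist maximal effect referenced to thioperamide 10 mg/kg. ED50 given as free base.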

Histamine H3 receptor = Histamine H3 receptor (Rattus norvegicus, UniProt Q9QYN8); assay: In vitro inhibitory activity against histamine H3 receptor using [3H]histamine as radioligand from rat cerebral cortex synaptosomes; format: subcellular, Brain
Method in brief: (§2)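 Rat cerebral cortex synaptosomes preincubated 30 min at 37 °C with L-[3H]histidine to label histamine stores; K+-evoked depolarization-induced [3H]histamine release measured. Intrinsic activity taken as maximal inhibition by test substance relative to that from histamine (1 μM). Antagonism read as blockade of the histamine effect, expressed as Ki.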

[5] = target: Histamine H3 receptor (Cavia porcellus) (UniProt Q9JI35); assay: Tested for activity of compound against histamine H3 receptor in guinea pig ileum; Antagonist; format: functional, tissue-based; details: filed as antagonist
Rattus norvegicus = species on record: Rattus norvegicus; assay: In vitro effective concentration of compound required to reduce histamine release from rat synaptosomes; format: functional; details: Brain; method in brief: as §2
[6] = target: Histamine H3 receptor (Rattus norvegicus) (UniProt Q9QYN8); assay: In vitro intrinsic activity against histamine H3 receptor using [3H]histamine as radioligand from rat cerebral cortex synaptosomes with respect to histamine; No detectable agonism.; format: functional, subcellular; details: Brain; method in brief: as §2
[7] = target: Histamine H3 receptor (Rattus norvegicus) (UniProt Q9QYN8); assay: In vitro intrinsic activity against histamine H3 receptor using [3H]histamine as radioligand from rat cerebral cortex synaptosomes with respect to histamine; format: subcellular; details: Brain; method in brief: as §2
[8] = target: Histamine H3 receptor (Homo sapiens) (UniProt Q9Y5N1); assay: Tested for activity against histamine H3 receptor; Weak antagonist; format: functional; details: filed as antagonist
[9] = target: Histamine H3 receptor (Cavia porcellus) (UniProt Q9JI35); assay: In vitro activity against histamine H3 receptor in guinea pig ileum; Antagonist; format: functional, tissue-based; details: filed as antagonist
[10] = target: Histamine H3 receptor (Homo sapiens) (UniProt Q9Y5N1); assay: Tested in vivo for activity against histamine H3 receptor; Full agonist; format: functional, organism-based; details: filed as agonist; method in brief: as §1
[11] = target: Histamine H3 receptor (Rattus norvegicus) (UniProt Q9QYN8); assay: In vitro activity against histamine H3 receptor in rat synaptosomes; Partial agonist; format: functional, subcellular; details: Brain; filed as partial agonist; method in brief: as §2
[12] = target: Histamine H3 receptor (Mus musculus) (UniProt P58406); assay: Tested for activity against histamine H3 receptor in vivo in mice; Weak agonist; format: functional, organism-based; details: filed as partial agonist; method in brief: as §1
Mus musculus [13] = assay: In vivo Intrinsic activity inhibition of brain N-mehtylhistamine formation in mice relative to imetit; Antagonist.; format: functional; method in brief: as §1

Histamine H3 receptor (Homo sapiens), sequence (Q9Y5N1 whole entry): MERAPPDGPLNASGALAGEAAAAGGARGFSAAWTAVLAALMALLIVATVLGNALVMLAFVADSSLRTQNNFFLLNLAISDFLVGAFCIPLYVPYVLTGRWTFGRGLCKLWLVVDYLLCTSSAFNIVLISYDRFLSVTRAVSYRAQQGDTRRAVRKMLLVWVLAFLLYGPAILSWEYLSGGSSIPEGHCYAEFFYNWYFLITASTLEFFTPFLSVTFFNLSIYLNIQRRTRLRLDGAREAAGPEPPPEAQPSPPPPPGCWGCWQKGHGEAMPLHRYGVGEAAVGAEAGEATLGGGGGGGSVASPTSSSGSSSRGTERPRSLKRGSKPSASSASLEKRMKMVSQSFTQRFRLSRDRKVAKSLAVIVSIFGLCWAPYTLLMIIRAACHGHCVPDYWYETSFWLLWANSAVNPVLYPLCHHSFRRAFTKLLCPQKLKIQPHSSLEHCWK
Histamine H3 receptor (Cavia porcellus), sequence (Q9JI35 whole entry): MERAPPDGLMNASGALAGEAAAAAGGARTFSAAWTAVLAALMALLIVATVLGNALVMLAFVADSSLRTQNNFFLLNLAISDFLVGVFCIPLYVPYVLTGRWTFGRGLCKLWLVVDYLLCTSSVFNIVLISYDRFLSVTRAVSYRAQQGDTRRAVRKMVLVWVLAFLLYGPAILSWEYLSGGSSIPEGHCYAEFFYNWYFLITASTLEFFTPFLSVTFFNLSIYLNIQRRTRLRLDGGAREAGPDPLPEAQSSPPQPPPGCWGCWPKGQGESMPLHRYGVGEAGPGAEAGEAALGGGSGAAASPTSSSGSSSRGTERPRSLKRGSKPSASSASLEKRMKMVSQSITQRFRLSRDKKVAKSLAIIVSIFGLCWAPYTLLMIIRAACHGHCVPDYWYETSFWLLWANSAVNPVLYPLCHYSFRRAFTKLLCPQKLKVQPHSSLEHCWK
Histamine H3 receptor (Mus musculus), sequence (P58406 whole entry): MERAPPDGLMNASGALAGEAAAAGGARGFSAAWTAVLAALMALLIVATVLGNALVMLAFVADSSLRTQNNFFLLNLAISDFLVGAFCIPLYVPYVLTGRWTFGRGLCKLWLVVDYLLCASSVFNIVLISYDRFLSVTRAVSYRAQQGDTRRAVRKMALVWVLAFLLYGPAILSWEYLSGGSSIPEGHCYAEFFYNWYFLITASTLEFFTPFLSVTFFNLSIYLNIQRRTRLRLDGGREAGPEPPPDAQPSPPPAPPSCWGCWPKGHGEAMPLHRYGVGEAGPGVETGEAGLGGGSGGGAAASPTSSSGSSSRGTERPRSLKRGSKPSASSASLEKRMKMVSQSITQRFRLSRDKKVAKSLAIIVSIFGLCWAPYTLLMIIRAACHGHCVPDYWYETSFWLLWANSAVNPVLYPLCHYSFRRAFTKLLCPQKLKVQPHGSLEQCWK
Histamine H3 receptor (Rattus norvegicus), sequence (Q9QYN8 whole entry): as the sequence (P58406 whole entry) above, with A15T, T286A, G290A, H387R, V389I counted along it
Histamine H3 receptor, sequence (Q9QYN8 whole entry): as the sequence (P58406 whole entry) above, with A15T, T286A, G290A, H387R, V389I counted along it

FC(F)(F)c1cccc(OCCCCc2c[nH]cn2)c1
Intrinsic activity (Mus musculus [1]): 0.7

C[C@H]1NCC[C@@H]1c1c[nH]cn1
Activity (Cavia porcellus): Antagonist
Activity [2]: Partial agonist

Ic1ccc(COCCCc2c[nH]cn2)cc1
Activity [3]: Partial agonist

S=C(NC1CCCCC1)N1CCC(c2cnc[nH]2)CC1 [THIOPERAMIDE]
ED50 (Mus musculus [4]): 1 mg/kg

FC(F)(F)c1cccc(SCCCc2c[nH]cn2)c1
Ki (Histamine H3 receptor): 38 nM
ED50 (Mus musculus [4]): > 10 mg/kg

c1nc(CC2CCNCC2)c[nH]1
Activity (Cavia porcellus): Antagonist
Activity [2]: Partial agonist

FC(F)(F)c1ccc(OCCCc2c[nH]cn2)cc1
Intrinsic activity (Mus musculus [1]): 0
ED50 (Mus musculus [4]): 0.6 mg/kg

N#Cc1ccc(OCCCc2c[nH]cn2)cc1
Intrinsic activity (Mus musculus [1]): 0
ED50 (Mus musculus [4]): 0.54 mg/kg

CC(C)(C)c1cccc(OCCCc2cnc[nH]2)c1
Ki (Histamine H3 receptor): 22 nM

CC(C)CNC(=O)OCCCc1c[nH]cn1
Activity [5]: Antagonist

O=[N+]([O-])c1cccc(OCCCc2cnc[nH]2)c1
Ki (Histamine H3 receptor): 9.4 nM

N#Cc1cccc(OCCCc2cnc[nH]2)c1
Ki (Histamine H3 receptor): 108 nM
ED50 (Mus musculus [4]): > 10 mg/kg

FC(F)(F)c1cccc(OCCCc2c[nH]cn2)c1
Ki (Histamine H3 receptor): 8.4 nM
Intrinsic activity (Mus musculus [1]): 1
ED50 (Mus musculus [4]): 0.6 mg/kg
EC50 (Rattus norvegicus): 98 nM
Intrinsic activity [6]: 0.4

Cc1cccc(OCCCc2cnc[nH]2)c1
Ki (Histamine H3 receptor): 37 nM
ED50 (Mus musculus [4]): > 10 mg/kg

CCc1cccc(OCCCc2c[nH]cn2)c1
Intrinsic activity [7]: 0.2
Intrinsic activity (Mus musculus [1]): 0.85
ED50 (Mus musculus [4]): ~1 mg/kg

CC(C)NC(=O)OCCCc1c[nH]cn1
Activity [5]: Antagonist
Activity [8]: Partial antagonist

CC(C)c1cccc(OCCCc2c[nH]cn2)c1
Intrinsic activity [7]: 0.3
Intrinsic activity (Mus musculus [1]): 0.82
ED50 (Mus musculus [4]): 0.5 mg/kg

c1ccc(OCCCc2c[nH]cn2)cc1
ED50 (Mus musculus [4]): > 10 mg/kg

O=[N+]([O-])c1cccc(OCCCc2c[nH]cn2)c1
Intrinsic activity [7]: 0.1
Intrinsic activity (Mus musculus [1]): 0.61
ED50 (Mus musculus [4]): 1.1 mg/kg

CC(C)CCOCCCc1c[nH]cn1
Activity [9]: Antagonist
Activity [10]: Agonist
Activity [11]: Partial agonist

N=C(N)CCCc1c[nH]cn1
Activity (Cavia porcellus): Antagonist
Activity [2]: Partial agonist

CC(C)(C)NC(=O)OCCCc1c[nH]cn1
Activity [12]: Partial agonist
Activity [5]: Antagonist

Brc1cccc(OCCCc2c[nH]cn2)c1
ED50 (Mus musculus [4]): > 10 mg/kg
Intrinsic activity [6]: < 0.1

CC(=O)c1cccc(OCCCc2c[nH]cn2)c1
Intrinsic activity [7]: 0.15
Intrinsic activity (Mus musculus [1]): 0.9
ED50 (Mus musculus [4]): 0.4 mg/kg

NCC[C@@H]1C[C@@H]1c1c[nH]cn1
Activity (Cavia porcellus): Antagonist
Activity [2]: Partial agonist

N=C(N)SCCc1c[nH]cn1
Activity (Cavia porcellus): Antagonist
Activity [2]: Partial agonist

FC(F)(F)c1cccc(CCCCc2c[nH]cn2)c1
Ki (Histamine H3 receptor): 38 nM
Intrinsic activity (Mus musculus [1]): 0
ED50 (Mus musculus [4]): 6.5 mg/kg

CC(C)c1cccc(OCCCc2cnc[nH]2)c1
Ki (Histamine H3 receptor): 29 nM

FC(F)(F)c1ccccc1OCCCc1c[nH]cn1
Ki (Histamine H3 receptor): ~500 nM
ED50 (Mus musculus [4]): > 10 mg/kg

CCc1cccc(OCCCc2cnc[nH]2)c1
Ki (Histamine H3 receptor): 15 nM

FC(F)(F)c1cccc(SCCc2c[nH]cn2)c1
Intrinsic activity [7]: 0.4
Intrinsic activity (Mus musculus [1]): 0.7
ED50 (Mus musculus [4]): 0.94 mg/kg

CC(=O)c1cccc(OCCCc2cnc[nH]2)c1
Ki (Histamine H3 receptor): 20 nM

FC(F)(F)c1cc(OCCCc2c[nH]cn2)cc(C(F)(F)F)c1
Ki (Histamine H3 receptor): 116 nM
Intrinsic activity (Mus musculus [1]): 0
ED50 (Mus musculus [4]): 4.8 mg/kg

CC(C)(C)CCOCCCc1c[nH]cn1
Activity [10]: Agonist

C[C@@H](N)Cc1c[nH]cn1
Activity (Cavia porcellus): Antagonist
Activity [2]: Partial agonist

Brc1cccc(OCCCc2cnc[nH]2)c1
Ki (Histamine H3 receptor): 19 nM

CC(C)(C)c1cccc(OCCCc2c[nH]cn2)c1
Intrinsic activity [7]: 0.28
Intrinsic activity (Mus musculus [1]): 0.78
ED50 (Mus musculus [4]): 0.8 mg/kg

NC[C@H]1CC[C@H](c2c[nH]cn2)O1
Activity (Cavia porcellus): Antagonist
Activity [2]: Partial agonist

CC(NC(=O)OCCCc1c[nH]cn1)C(C)(C)C (stereo not drawn)
Activity [5]: Antagonist

FC(F)(F)c1cccc(OCCc2c[nH]cn2)c1
Intrinsic activity (Mus musculus [13]): 0
Ki (Histamine H3 receptor): 18 nM
ED50 (Mus musculus [4]): < 10 mg/kg

NCCCCCc1c[nH]cn1
Activity (Cavia porcellus): Antagonist
Activity [2]: Partial agonist

CC(C)(C)CNC(=O)OCCCc1c[nH]cn1
Activity [5]: Antagonist
